# Published values gathered from unrelated publications.
# Protocols differ between the studies behind these lines.
# Target: Serine/threonine-protein kinase 17B (STK17B, Homo sapiens, UniProt O94768)
# Sequence (O94768 1-372, as in one of the studies): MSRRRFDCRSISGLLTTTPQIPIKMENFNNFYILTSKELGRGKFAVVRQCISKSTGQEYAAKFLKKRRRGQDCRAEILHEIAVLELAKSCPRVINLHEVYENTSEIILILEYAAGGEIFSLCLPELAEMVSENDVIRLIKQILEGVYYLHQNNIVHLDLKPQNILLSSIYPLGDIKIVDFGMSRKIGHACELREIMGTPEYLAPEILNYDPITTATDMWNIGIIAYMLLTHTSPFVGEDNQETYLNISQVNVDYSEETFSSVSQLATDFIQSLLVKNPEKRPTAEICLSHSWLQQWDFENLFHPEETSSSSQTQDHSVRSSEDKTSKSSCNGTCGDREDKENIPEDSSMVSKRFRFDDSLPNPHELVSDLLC
effect on,action,method,tested at,measurement,result,SMILES
cell-free assay,,,20 µM,remaining signal,94%,Nc1ncnc2occ(-c3ccc(NC(=O)Nc4cc(C(F)(F)F)ccc4F)cc3)c12
thermal stability,,DSF,10 µM,ΔTm,1 °C,CCN1CCC2(CC1)NC(=O)c1c(c3ccc(Cl)c(Cl)c3n1C)C2C#N (racemic)
enzyme activity,,,23.5 nM,remaining activity,100%,Cc1ccc(C(=O)Nc2ccc(CN3CCN(C)CC3)c(C(F)(F)F)c2)cc1C#Cc1cnc2cccnn12
cell-free assay,,competition with immobilised ligand,1 µM,remaining binding,100%,C[C@H](NC(=O)c1cnc2n1[C@](C)(Cc1ccc(C#N)cc1)C(=O)N2c1cc(Cl)c(F)c(Cl)c1)C(=O)NC1(c2ccccn2)CC1
enzyme activity,inhibitor,radiometric,1 µM,remaining activity,23%,NS(=O)(=O)c1ccc(CNc2nc(Nc3cccc(NC(=O)N4CCCC4)c3)ncc2Br)cc1
cell-free assay,,competition with immobilised ligand,1 µM,remaining binding,99%,Cc1nc(N2CC[C@@H](O)C2)ncc1-c1cc(C(F)(F)F)cc2[nH]ncc12
enzyme activity,inhibitor,radiometric,1 µM,remaining activity,5%,Cc1nn(CC(F)(F)F)cc1Nc1ncc(Br)c(NCCCNC(=O)C2CCC2)n1
enzyme activity,inhibitor,,1 µM,remaining activity,94%,COc1cc(Cl)c(C(=O)N[C@@H](CN[C@H]2CC[C@@H](N)CC2)Cc2ccc(C#N)cc2)cc1-c1ccc(CN[C@H](C)c2ccc(C)cc2)o1
enzyme activity,inhibitor,radiometric,1 µM,remaining activity,92%,Cc1nn(CC(F)(F)F)cc1Nc1nccc(NCc2ccc(S(N)(=O)=O)cc2)n1
enzyme activity,inhibitor,,10 µM,inhibition,4%,CS(=O)(=O)Nc1cccc(-c2csc(NC(=O)CSc3nc4nccnc4c(=O)n3CCc3ccccc3)n2)c1
cell-free assay,,competition with immobilised ligand,1 µM,remaining binding,100%,O=C(Nc1cccnn1)N1CC(C/C=C/c2cncc(Oc3ccc(C(F)(F)F)cn3)n2)C1
enzyme activity,inhibitor,,1 µM,inhibition,-4%,CN1CC(Oc2cnc(C#N)cc2-c2ccn3nc(NC(=O)C4CC4)cc3c2)C1
enzyme activity,inhibitor,radiometric,1 µM,remaining activity,12%,Cc1nn(CC(F)(F)F)cc1Nc1ncc(Br)c(NCCc2cnc[nH]2)n1
enzyme activity,inhibitor,,10 µM,inhibition,11%,O=C(CSc1nc2nccnc2c(=O)n1CCc1ccccc1)Nc1nccs1
